Assay type in all cases: functional
Test [1] has as its target Angiotensin II receptor (AT-1) type-1 (Rattus norvegicus) (UniProt P29089+P25095). The test is described as follows: Angiotensin II pressor effect in rats after oral dose of 30 uM/kg. Put shortly: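 Conscious rats given vehicle by gavage, then an iv bolus Ang II challenge as control pressor response; drug at 30 μmol/kg by oral gavage, Ang II re-challenge at intervals up to 240 min. 6–8 rats per dose. […]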

Test [2] has as its target T1, Endothelin-1 receptor (Rattus norvegicus) (UniProt P26684).
T1 sequence (whole entry): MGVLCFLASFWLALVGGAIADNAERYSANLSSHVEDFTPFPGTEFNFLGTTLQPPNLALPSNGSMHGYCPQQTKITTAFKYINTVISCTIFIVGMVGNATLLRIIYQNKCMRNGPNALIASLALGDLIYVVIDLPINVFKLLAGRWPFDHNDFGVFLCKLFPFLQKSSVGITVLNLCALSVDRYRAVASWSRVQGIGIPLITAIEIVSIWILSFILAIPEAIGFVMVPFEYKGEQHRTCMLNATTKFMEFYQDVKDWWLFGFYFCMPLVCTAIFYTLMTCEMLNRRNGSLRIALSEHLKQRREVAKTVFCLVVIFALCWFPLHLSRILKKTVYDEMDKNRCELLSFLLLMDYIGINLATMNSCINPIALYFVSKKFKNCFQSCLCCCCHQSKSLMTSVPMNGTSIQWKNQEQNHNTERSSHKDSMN
Put plainly: Endothelin pressor effect in rats after oral dose of 30 uM/kg. The essentials:
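Conscious normotensive rats; big endothelin-1 (1.0 nmol/kg iv) challenge after vehicle gave the control pressor response. Drug at 30 μmol/kg given po (or iv), then bET-1 re-challenge at various times after dosing. 6–8 rats per group.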

The test system of a further test is Caco-2. The test is described as follows: Permeability in Caco-2 cell monolayer. (Caco-2 cells form a polarised layer with tight junctions and transporters.)

Active and inactive are the calls of the source. The calls are words filed in the database; no cut-off is given here.

For the molecule `CCCCC1=NC2(CCCC2)C(=O)N1Cc1ccc(-c2ccccc2S(=O)(=O)Nc2onc(C)c2C)c(COCC)c1`, the Activity came to 13900 AUC units in test [1], 3900 AUC units in test [2] and 170 nm/s with Caco-2.
`CCCCC1=NC2(CCCC2)C(=O)N1Cc1ccc(-c2ccccc2S(=O)(=O)Nc2noc(C)c2C)c(COCC)c1`: the Activity in test [1] came out at 18600 AUC units; in test [2], 15800 AUC units.
As for `CCCCC1=NC2(CCCC2)C(=O)N1Cc1ccc(-c2ccccc2S(=O)(=O)Nc2onc(C)c2C)c(CCC)c1`, the Activity in test [1] was found to be 15900 AUC units; in test [2] it was 8600 AUC units; with Caco-2, 240 nm/s.
Turning to `CCCCC1=NC2(CCCC2)C(=O)N1Cc1ccc(-c2ccccc2S(=O)(=O)Nc2onc(C)c2C)c(CN2CCC(C)(C)C2=O)c1` [BMS-248360], the results for the Activity (in test [1]; in test [2]; in the test on Caco-2) were 5800 AUC units, 7900 AUC units and 30 nm/s, respectively.
With `CCCCC1=NC2(CCCC2)C(=O)N1Cc1ccc(-c2ccccc2S(=O)(=O)Nc2noc(C)c2C)c(CCC)c1`, the Activity in test [1] came out at 16300 AUC units; in test [2], 13000 AUC units.
Consider `CCCCC1=NC2(CCCC2)C(=O)N1Cc1ccc(-c2ccccc2-c2nnn[nH]2)cc1` [IRBESARTAN], for which the figures for the Activity (in test [1]; with Caco-2) were 13500 AUC units and 100 nm/s, respectively. In addition, the result in test [2] was inactive.
For the molecule `Cc1noc(NS(=O)(=O)c2ccccc2-c2ccc(-c3ncco3)cc2)c1C`, the result in test [1] was inactive. For the same molecule, the Activity in test [2] was 9700 AUC units.
